Data on one substance can be found in paper PMC3880025 (ACS nano, 2013).

The subject of data set [1] is Primary human dermal fibroblasts. As to the kind of experiment: Cellular viability after exposure to QD-peptide conjugates. To be noted: exposure to 100 nM of 75 peptide/QD. Type of data set: cell-based.
For data set [2], the system named is A549 cells. The data set is described as above. In kind it is cell-based, human. The following applies: exposure to 100 nM of 75 peptide/QD.
Data set [3] relates to PC12 cells. The data set is described as above. To be noted: exposure to 100 nM of 75 peptide/QD. In kind it is cell-based, rat.
The test system of data set [4] is Hela cells. Described as above. To be noted: exposure to 100 nM of 75 peptide/QD. Type of data set: cell-based, human.
In data set [5] the test system is HEK 293 cells. Described as above. In kind it is cell-based, human. To be noted: exposure to 100 nM of 75 peptide/QD.
Data set [6] concerns Primary human dermal fibroblasts. As to the kind of experiment: Semi-quantitative imaging assay of QD uptake and endosomal escape. Type of data set: cell-based. In short, it runs like this:
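Peptides were self-assembled onto 550 nm CdSe/ZnS QDs in DMEM with 25 mM HEPES at 25°C for 20–30 min (QDs typically 80–150 nM final). Cells on fibronectin-coated coverglass were exposed for 2 h at 37°C with Tf-Cy5 (50 µg/mL) to mark endosomes, then washed, cultured 48 h, fixed in 3.7% paraformaldehyde and DAPI-stained. Individual cells were imaged and classed for QD uptake (none/low/moderate/high) and endosomal escape.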

Data set [7] relates to COS-1 cells. The experiment in a line: Semi-quantitative imaging assay of QD uptake and endosomal escape. Type of data set: cell-based, African Green Monkey.
The test system of data set [8] is COS-1 cells. As to the kind of experiment: Cellular viability after exposure to QD-peptide conjugates. In kind it is cell-based, African Green Monkey.
Data set [9] relates to cultured cells. To be noted: preliminary screening of QD cellular delivery; cited from earlier work.

Consider WG•(Dap^Pal)•VKIKK•P9•GG•H6 [JB577], for which the “Cellular viability (%)” value in [1] is given as 92 ±6%; in data set [2] it was 96 ±3%; in data set [3], 97 ±10%; in data set [4] it was 98 ±1%; in data set [5], 87 ±5%; in data set [8] (exposure to 100 nM of 75 peptide/QD), 98 ±4%. In addition, the “Overall uptake/escape: QD uptake class” value is listed as “high (high (>60% uptake))” in [6] (first word of the cell) and “high/high (high (>60% uptake))” in data set [7] (first word of the cell, 100 nM QDs, 75 peptides/QD, 48 h culture). In addition, the “Overall uptake/escape: endosomal escape class” value in data set [6] (second word of the cell) is reported as “moderate (moderate (30–70%))”. Further, in data set [7] (100 nM 550 nm QDs, 75 peptides/QD, 2 h incubation, 48 h culture), the “% Escape in cells with uptake” value is reported as ~ 77%. Moreover, the “Endosomal escape / intracellular localization of QDs, result in words” value in data set [7] (QD-peptide conjugates, SAR comparison with JB577) is “well-dispersed throughout the cytosol”. In addition, in [8] (continuous 48 h exposure to peptide alone), the “Cellular viability, continuous 48 h exposure, peptide alone” value is on record as 87±7%. Besides, the “Cellular viability, continuous 48 h exposure, QD conjugates” value in data set [8] (continuous 48 h exposure to peptide-QD conjugates) turned out to be 97±6%. Moreover, the “Time after delivery at which cytosolic release peaked” value in [9] is on record as ~ 48 h. Further, the “Time of endocytic uptake of QDs” value in [9] is 1 to 2 h.
